Measured values taken from ChEMBL document CHEMBL1124259, “C-nor-9,11-secoestranes as modified estrogens and fertility regulation” (1988).

Columns and labels:
Assay type in all cases: functional
[1] = system: Rattus norvegicus; assay: Antiimplantation activity as minimum effective dose after peroral administration.; conditions: po, read-out: MED
Summary of the method: (§1)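 Colony-bred adult female rats (150–170 g) were dosed orally with the compound as a gum acacia suspension on days 1–7 postcoitum, five to seven animals per group. Implants were counted by laparotomy on day 10 of pregnancy. The value is the minimum dose at which implants were totally absent from both uterine horns.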

[2] = system: Rattus norvegicus; assay: Antiimplantation activity as minimum effective dose after subcutaneous administration.; conditions: sc, read-out: MED
Summary of the method: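 Compound was given subcutaneously in 0.5 mL propylene glycol–saline (1:1, v/v) to colony-bred adult female rats (150–170 g) on days 1–7 postcoitum, five to seven animals per group. Laparotomy on day 10 of pregnancy counted implants. The minimum dose giving total absence of implants in both uterine horns was recorded.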

[3] = system: Rattus norvegicus; assay: Antiimplantation activity as minimum effective dose after oral administration; conditions: read-out: MED; summary of the method: as §1
[4] = system: Rattus norvegicus; assay: Antiimplantation activity as minimum effective dose after oral administration.; conditions: read-out: MED; summary of the method: as §1
[5] = system: Rattus norvegicus; assay: Antiimplantation activity was measured as minimum effective dose after oral administration.; conditions: read-out: MED; summary of the method: as §1

With `COc1ccc2c(c1)CCC(C1CCC(O)C1(C)C)C2` (stereo not given) as the compound, how does the minimal effective dose [1] read?
The minimal effective dose was 10.5 mg/kg.

And the minimal effective dose [2]?
Its minimal effective dose is 1.5 mg/kg.

With `C#C[C@]1(O)CC[C@H]2[C@@H]3CCc4cc(O)ccc4[C@H]3CC[C@@]21C` [ETHINYL ESTRADIOL] as the compound, how does the minimal effective dose [3] read?
Its minimal effective dose is 0.15 mg/kg.

Which minimal effective dose [4] does the source give for `C#C[C@]1(O)CCC(C2CCc3cc(O)ccc3C2)C1(C)C` (stereo not given in full) here?
The minimal effective dose was 0.75 mg/kg.

And the minimal effective dose [2]?
Its minimal effective dose is 0.025 mg/kg.

With `C#C[C@]1(O)CCC(C2CCc3cc(OC)ccc3C2)C1(C)C` (stereo not given in full) as the compound, how does the minimal effective dose [5] read?
The minimal effective dose was 1 mg/kg.

What about the minimal effective dose [2] of the same compound?
The minimal effective dose was 0.025 mg/kg.

With `CC1(C)C(O)CCC1C1CCc2cc(O)ccc2C1` (stereo not given) as the compound, how does the minimal effective dose [1] read?
Its minimal effective dose is 10 mg/kg.

What about the minimal effective dose [2] of the same compound?
The minimal effective dose was 0.01 mg/kg.

`C[C@]12CC[C@@H]3c4ccc(O)cc4CC[C@H]3[C@@H]1CC[C@@H]2O` [ESTRADIOL] was tested. Which minimal effective dose [2] did it give?
Its minimal effective dose is 0.015 mg/kg.
